Source: PMC9514665 (Neuropharmacology, 2021)
Several values for one entry are separate records, joined by “and”; a condition that tells them apart may be missing. Equal entries are not always repeated. Where two headings read alike, the source gives them in different places. Marks after values point to notes of the source that are not given here.

Columns and labels:
anandamide (AEA) = assay: Hippocampal anandamide concentrations after ABX-1431 treatment; type: in vivo, mouse; conditions: acute i.p. treatment; F1.Scn1a^+/− mice
In short: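 Acute i.p. dosing of F1.Scn1a+/− mice in ethanol:Tween 80:saline (1:1:18), 10 mL/kg. Whole brains were taken 60 min post-dose after hyperthermia testing, by cervical dislocation without anaesthesia, and snap frozen. Hippocampi were Dounce-homogenised and spun at 20,000g for 30 min at 4°C. Supernatant underwent dichloromethane:methanol (2:1)/0.88% KCl liquid-liquid extraction on ice, avoiding plastics. Analysis was by UHPLC-triple quadrupole LC-MS/MS against external calibration curves. 2-AG: Brown-Forsythe ANOVA, Dunnett's T3. Anandamide: Kruskal-Wallis.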

[1] = system: 2-arachidonoylglycerol (2-AG); assay: Hippocampal 2-AG concentrations after ABX-1431 treatment; type: in vivo, mouse; conditions: F1.Scn1a^+/− mice
F1.Scn1a^+/− mice [2] = assay: Spontaneous seizures and survival; type: in vivo, mouse; conditions: 350 mg ABX-1431/kg chow
In short: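 Male and female F1.Scn1a+/− mice had one hyperthermia-induced seizure at P18, then were randomised to untreated or 350 mg/kg medicated chow made from irradiated powdered diet. Continuous 60-h video recording was used to count and score spontaneous GTCS. Treatment continued to P30 for survival. Fisher's exact test covered seizure-free and hindlimb-extension proportions, Mann-Whitney covered frequency, and logrank covered survival.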

CB1 receptor [3] = assay: Hippocampal CB1 receptor expression by immunoblotting after subchronic treatment; type: in vivo, mouse; conditions: subchronic 350 mg ABX-1431/kg chow; F1.Scn1a^+/− mice; p = 0.0077
In short: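 Hippocampi from F1.Scn1a+/− mice, untreated or fed 350 mg/kg chow, were Dounce-homogenised in buffered 0.32 M sucrose. Membranes were isolated by sequential 2,000g and 20,000g spins at 4°C and protein quantified by Bradford. Membrane protein (20 μg) was run on 10% SDS-PAGE and transferred to PVDF. Rabbit anti-CB1 was detected with fluorescent secondaries (1:20,000). Densitometry was normalised to β-tubulin; Student's t-test.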

[4] = type: in vivo, mouse; conditions: for concentration at 60 min: both, F1.Scn1a+/−, mouse, in vivo, Plasma Concentration; for concentration at 60 min / Plasma Concentration: F1.Scn1a^+/− mice; for Plasma Concentration: 30 min
F1.Scn1a^+/− mice [5] = assay: Hyperthermia-induced seizures; type: in vivo, mouse
In short: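 Male and female F1.Scn1a+/− mice at P14–16 received i.p. dosing (10 mL/kg; vehicle ethanol:Tween 80:saline 1:1:18). A rectal probe was inserted 15 min before the post-dose time point (30 or 60 min, set by PK), followed by 5-min acclimation. Core temperature was raised 0.5°C every 2 min until first clonic convulsion with loss of posture, or to 42.5°C with a 3-min hold. n = 17–22 per group; logrank Mantel-Cox.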

[6] = Pharmacokinetic analysis in mouse plasma and brain after i.p. injection; type: in vivo
[7] = type: in vivo, mouse; conditions: 350 mg/kg chow, subchronic oral
F1.Scn1a^+/− mice [8] = conditions: 2017, cited from earlier work
neuropathic pain model = conditions: combined with the MAGL inhibitor JZL184; ref Slivicki et al., 2018; cited from earlier work
wildtype mice = conditions: 10 mg/kg; ref Laprairie et al., 2019; cited from earlier work
[9] = system: Genetic Absence Epilepsy Rats from Strasbourg (GAERS); conditions: ref Roebuck et al., 2021, cited from earlier work
Aqueous solubility = type: physicochemical
CB1 receptor [10] = conditions: ref Laprairie et al., 2017; cited from earlier work
[11] = Oral bioavailability after subchronic oral administration; type: in vivo, mouse; conditions: sufficient plasma concentrations not achieved
CB1 receptor [12] = conditions: repeated exposure to low doses, ref Ghosh et al., 2013, Kinsey et al.; cited from earlier work
[13] = brain, wildtype mice, 5 mg/kg i.p.
[14] = brain, wildtype mice, 5 mg/kg i.p., converted from ng/mg brain assuming density of 1 g/mL
[15] = plasma, wildtype mice, 5 mg/kg i.p.

O=C(OC(C(F)(F)F)C(F)(F)F)N1CCN(Cc2ccc(C(F)(F)F)cc2N2CCCC2)CC1 [ABX-1431]
effect on hippocampal anandamide concentrations (anandamide (AEA)): not affected
hippocampal 2-AG concentrations relative to vehicle-treated mice ([1]; acute 10 mg/kg i.p.): 8 fold
hippocampal 2-AG concentrations increase ([1]; acute 30 mg/kg i.p.): 13 fold
hippocampal 2-AG concentrations increase ([1]; subchronic oral (350 mg/kg chow)): 15 fold
survival compared with untreated controls (F1.Scn1a^+/− mice [2]; P18 to P30, p = 0.6803): not different
effect on spontaneous seizure (GTCS) frequency (F1.Scn1a^+/− mice [2]; 60-h recording, vs untreated, p = 0.0064): significantly increase
proportion of seizures that progressed to full hindlimb extension (F1.Scn1a^+/− mice [2]; 93/272 seizures, untreated 45/83 (54%), p = 0.0011): 34%
effect on proportion of mice that exhibited seizures (F1.Scn1a^+/− mice [2]; vs untreated, p = 0.6562): did not affect
effect on hippocampal CB1 receptor expression (CB1 receptor [3]): significantly lowered
concentration at 60 min ([4]; 3 mg/kg i.p.): 198 ± 31 ng/mL
concentration at 60 min ([4]; 10 mg/kg i.p.): 373 ± 53 ng/mL
concentration at 60 min ([4]; 30 mg/kg i.p.): 883 ± 114 ng/mL
temperature threshold for thermally-induced seizures (GTCS) (F1.Scn1a^+/− mice [5]; 10 mg/kg i.p., vehicle 40.6 ± 0.1°C, p = 0.0008): 41.3 ± 0.2 °C
AUC ([6]; mouse, in vivo, ip, 5 mg/kg): 483 ng·h/mL
Cmax ([6]; mouse, in vivo, ip, 5 mg/kg): 317 ± 40 ng/mL
brain half-life (in words) ([6]; mouse, in vivo, ip, 5 mg/kg): prolonged
half-life ([6]; mouse, in vivo, ip, 5 mg/kg): 47 min
Cmax ([6]; mouse, in vivo, ip, 5 mg/kg, Cmax): 468 ± 40 ng/mL
Plasma Concentration [7]: 170 to 394 ng/mL

C=C(C)[C@@H]1CCC(C)=C[C@H]1c1c(O)cc(CCCCC)cc1O [CBD, cannabidiol]
effective dose in this model (F1.Scn1a^+/− mice [8]; ref Anderson et al., 2020, 2019a, Kaplan et al.): 100 mg/kg

O=[N+]([O-])CC(c1ccccc1)c1c(-c2ccccc2)[nH]c2ccccc12 (stereo not shown) [GAT211]
antinociceptive effect (neuropathic pain model): synergistic

O=[N+]([O-])C[C@@H](c1ccccc1)c1c(-c2ccccc2)[nH]c2ccccc12 [GAT229]
effect on locomotor activity (wildtype mice): reduced
association with sedation or catalepsy ([9]; GAERs model): not associated
effect against absence seizures [9]: anticonvulsant effects
Plasma Concentration ([4]; 10 mg/kg i.p.): 900 ± 100 ng/mL
Plasma Concentration ([4]; 30 mg/kg i.p. (suspension)): 2600 ± 500 ng/mL
Plasma Concentration ([4]; 100 mg/kg i.p. (suspension)): 3200 ± 200 ng/mL
Plasma concentrations in experimental animals ([4]; 30 and 100 mg/kg doses): 7.6–9.3 μM and 2.6–3.2 μg/mL
Plasma Concentration of GAT229 ([4]; co-treatment GAT229 + ABX-1431 (30 mg/kg + 10 mg/kg)): 2300 ± 300 ng/mL
temperature threshold for thermally-induced seizures (GTCS) (F1.Scn1a^+/− mice [5]; 30 mg/kg i.p., vehicle 41.1 ± 0.1°C, p = 0.0152): 41.7 ± 0.2 °C
temperature threshold for thermally-induced seizures (GTCS) (F1.Scn1a^+/− mice [5]; 100 mg/kg i.p., vehicle 41.1 ± 0.1°C, p = 0.0059): 41.8 ± 0.1 °C
aqueous solubility (Aqueous solubility): poor
t1/2 [6, 13]: 53 min
tmax [6, 13]: 30 ng/mL
AUC [6, 14]: 85 ^* μg min/mL
Cmax [6, 14]: 888 ± 90 ng/mL
AUC [6, 15]: 1230 ng·h/mL
Cmax [6, 15]: 858 ± 167 ng/mL
t1/2 [6, 15]: 45 min
tmax [6, 15]: 30 ng/mL
brain-plasma ([6]; wildtype mice, 5 mg/kg i.p.): 110%
brain-plasma ratio ([6]; wildtype mice, 5 mg/kg i.p.): 1.1
EC50 (CB1 receptor [10]): ~295 nM
oral bioavailability [11]: poor

O=C(Oc1ccc([N+](=O)[O-])cc1)N1CCC(C(O)(c2ccc3c(c2)OCO3)c2ccc3c(c2)OCO3)CC1 [JZL184]
CB1 receptor downregulation and desensitization (CB1 receptor [12]): does not occur

CN1C(=O)CC(=O)N(c2ccccc2)c2cc(Cl)ccc21 [clobazam]
effective dose in this model (F1.Scn1a^+/− mice [8]; ref Anderson et al., 2019a, Hawkins et al.): 1 mg/kg
